According to ChEMBL document CHEMBL1268850, “Search for antifungal compounds from the wood of durable tropical trees” (2010):
In brackets after ≈: the same amount, converted by molar mass.

Key:
[1] = tested on: Nannizzia gypsea; assay: Antifungal activity against Microsporum gypseum LMGO 533 after 5 days microdilution technique; format: functional; settings: LMGO 533, 120 h
How it was run: (§1)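 Dermatophytes were maintained on potato dextrose agar and subcultured 5 days at 28 °C before testing. Microdilution followed CLSI M38-A, with extracts at 500 to 0.98 µg/mL and pure compounds at 256 to 0.5 µg/mL. Fluconazole and itraconazole were the references. Plates were incubated at 32 °C and read after 5 days. MIC is the lowest concentration preventing visible growth, in triplicate.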

[2] = tested on: Candida parapsilosis; assay: Antifungal activity against Candida parapsilosis LMGO 05 after 2 days microdilution technique; settings: Lodderomyces parapsilosis, LMGO 05, 48 h
[3] = tested on: Candida albicans; assay: Antifungal activity against Candida albicans ATCC 10231 after 5 days microdilution technique; format: functional; settings: ATCC 10231, 120 h
How it was run: (§2)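 Yeasts were kept on potato dextrose agar and subcultured 2 days at 28 °C before testing. Broth microdilution followed CLSI M27-A2. Crude extracts were tested at 500 to 0.98 µg/mL and pure compounds at 256 to 0.5 µg/mL. Fluconazole (64 to 0.125 µg/mL) and itraconazole (16 to 0.031 µg/mL) served as references. Plates were incubated at 32 °C. MIC is the lowest concentration with no visible growth, in triplicate.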

[4] = tested on: Candida albicans; assay: Antifungal activity against Candida albicans LMGO 102 after 5 days microdilution technique; format: functional; settings: LMGO 102, 120 h; how it was run: as §2
[5] = tested on: Nannizzia gypsea; assay: Antifungal activity against Microsporum gypseum LMGO 10 after 5 days microdilution technique; format: functional; settings: LMGO 10, 120 h; how it was run: as §1
[6] = tested on: Microsporum canis; assay: Antifungal activity against Microsporum canis LMGO 22 after 5 days microdilution technique; format: functional; settings: LMGO 22, 120 h; how it was run: as §1
[7] = tested on: Pichia kudriavzevii; assay: Antifungal activity against Candida krusei LMGO 174 after 5 days microdilution technique; format: functional; settings: LMGO 174, 120 h; how it was run: as §2
[8] = tested on: Candida parapsilosis; assay: Antifungal activity against Candida parapsilosis ATCC 22019 after 5 days microdilution technique; format: functional; settings: Lodderomyces parapsilosis, ATCC 22019, 120 h; how it was run: as §2
[9] = tested on: Trichophyton mentagrophytes; assay: Antifungal activity against Trichophyton mentagrophytes LMGO 1931 after 5 days microdilution technique; format: functional; settings: LMGO 1931, 120 h; how it was run: as §1
[10] = tested on: Trichophyton mentagrophytes; assay: Antifungal activity against Trichophyton mentagrophytes LMGO 09 after 5 days microdilution technique; format: functional; settings: LMGO 09, 120 h; how it was run: as §1
[11] = tested on: Trichophyton rubrum; assay: Antifungal activity against Trichophyton rubrum LMGO 4218 after 5 days microdilution technique; format: functional; settings: LMGO 4218, 120 h; how it was run: as §1
[12] = tested on: Microsporum canis; assay: Antifungal activity against Microsporum canis LMGO 02 after 5 days microdilution technique; format: functional; settings: LMGO 02, 120 h; how it was run: as §1
[13] = tested on: Trichophyton rubrum; assay: Antifungal activity against Trichophyton rubrum LMGO 06 after 5 days microdilution technique; format: functional; settings: LMGO 06, 120 h; how it was run: as §1
[14] = tested on: Nakaseomyces glabratus; assay: Antifungal activity against Candida glabrata LMGO 44 after 5 days microdilution technique; format: functional; settings: LMGO 44, 120 h; how it was run: as §2
[15] = tested on: Cryptococcus gattii species complex; assay: Antifungal activity against Cryptococcus gattii LMGO L1 after 5 days microdilution technique; format: functional, Cryptococcus bacillisporus; settings: LMGO L1, 120 h; how it was run: as §2
[16] = tested on: Trichophyton rubrum; assay: Antifungal activity against Trichophyton rubrum LMGO 08 after 5 days microdilution technique; format: functional; settings: LMGO 08, 120 h; how it was run: as §1
[17] = tested on: Nakaseomyces glabratus; assay: Antifungal activity against Candida glabrata LMGO 44 after 2 days microdilution technique; settings: LMGO 44, 48 h
[18] = tested on: Candida parapsilosis; assay: Antifungal activity against Candida parapsilosis ATCC 22019 after 2 days microdilution technique; settings: Lodderomyces parapsilosis, ATCC 22019, 48 h
[19] = tested on: Candida albicans; assay: Antifungal activity against Candida albicans ATCC 10231 after 2 days microdilution technique; settings: ATCC 10231, 48 h
[20] = tested on: Candida albicans; assay: Antifungal activity against Candida albicans LMGO 102 after 2 days microdilution technique; settings: LMGO 102, 48 h
[21] = tested on: Cryptococcus gattii species complex; assay: Antifungal activity against Cryptococcus gattii LMGO L1 after 2 days microdilution technique; settings: LMGO L1, 48 h
[22] = tested on: Pichia kudriavzevii; assay: Antifungal activity against Candida krusei LMGO 174 after 2 days microdilution technique; settings: LMGO 174, 48 h

| SMILES | MIC [1] | MIC [2] | MIC [5] | MIC [6] | MIC [9] | MIC [10] | MIC [11] | MIC [12] | MIC [13] | MIC [16] | MIC [17] | MIC [18] | MIC [19] | MIC [20] | MIC [21] | MIC [22] | also measured |
| --- | --- | --- | --- | --- | --- | --- | --- | --- | --- | --- | --- | --- | --- | --- | --- | --- | --- |
| OC(Cn1cncn1)(Cn1cncn1)c1ccc(F)cc1F [FLUCONAZOLE] | 64 µg/mL (≈ 209 µM) | 4 µg/mL (≈ 13.1 µM) | 16 µg/mL (≈ 52.2 µM) | > 64 µg/mL | 4 µg/mL (≈ 13.1 µM) | 16 µg/mL (≈ 52.2 µM) | 32 µg/mL (≈ 104 µM) | > 64 µg/mL | 4 µg/mL (≈ 13.1 µM) | 8 µg/mL (≈ 26.1 µM) |  |  |  |  |  |  | MIC [3]: > 64 µg/mL; MIC [4]: 1 µg/mL (≈ 3.27 µM); MIC [7]: 8 µg/mL (≈ 26.1 µM); MIC [8]: > 64 µg/mL; MIC [14]: 4 µg/mL (≈ 13.1 µM); MIC [15]: > 64 µg/mL |
| CCC(C)n1ncn(-c2ccc(N3CCN(c4ccc(OCC5COC(Cn6cncn6)(c6ccc(Cl)cc6Cl)O5)cc4)CC3)cc2)c1=O (centres undefined) [ITRACONAZOLE] | 0.975 µg/mL (≈ 1.38 µM) | 0.25 µg/mL (≈ 0.354 µM) | 0.25 µg/mL (≈ 0.354 µM) | 16 µg/mL (≈ 22.7 µM) | 0.5 µg/mL (≈ 0.709 µM) | 0.25 µg/mL (≈ 0.354 µM) | 0.5 µg/mL (≈ 0.709 µM) | 16 µg/mL (≈ 22.7 µM) | 0.125 µg/mL (≈ 0.177 µM) | 0.125 µg/mL (≈ 0.177 µM) | 0.5 µg/mL (≈ 0.709 µM) | 0.25 µg/mL (≈ 0.354 µM) | 0.5 µg/mL (≈ 0.709 µM) | > 16 µg/mL | 2 µg/mL (≈ 2.83 µM) | 16 µg/mL (≈ 22.7 µM) |  |
| C=CCCCCCCCC[C@@H]1C[C@H](C[C@@H](O)CO)C(=O)O1 [RUBRENOLIDE] | 256 µg/mL (≈ 858 µM) | 32 µg/mL (≈ 107 µM) | 16 µg/mL (≈ 53.6 µM) | 128 µg/mL (≈ 429 µM) | 64 µg/mL (≈ 214 µM) | 8 µg/mL (≈ 26.8 µM) | 16 µg/mL (≈ 53.6 µM) | 16 µg/mL (≈ 53.6 µM) | 8 µg/mL (≈ 26.8 µM) | 8 µg/mL (≈ 26.8 µM) | 4 µg/mL (≈ 13.4 µM) | 32 µg/mL (≈ 107 µM) | 64 µg/mL (≈ 214 µM) | 16 µg/mL (≈ 53.6 µM) | 256 µg/mL (≈ 858 µM) | 64 µg/mL (≈ 214 µM) |  |
| C#CCCCCCCCC[C@@H]1C[C@H](C[C@@H](O)CO)C(=O)O1 [RUBRYNOLIDE] | 32 µg/mL (≈ 108 µM) | 128 µg/mL (≈ 432 µM) | 32 µg/mL (≈ 108 µM) | 64 µg/mL (≈ 216 µM) | > 256 µg/mL | 32 µg/mL (≈ 108 µM) | 32 µg/mL (≈ 108 µM) | 32 µg/mL (≈ 108 µM) | 32 µg/mL (≈ 108 µM) | 32 µg/mL (≈ 108 µM) | 32 µg/mL (≈ 108 µM) | 128 µg/mL (≈ 432 µM) | 128 µg/mL (≈ 432 µM) | 32 µg/mL (≈ 108 µM) | 128 µg/mL (≈ 432 µM) | 64 µg/mL (≈ 216 µM) |  |
